# Hits are enriched below; roughly 11% of the tested compounds scored in any of these assays.
# M1 antagonist – blocks the rat M1 muscarinic receptor response to acetylcholine | B-score at 10 µM | P08482 | CHO-M1 cells, Fluo-4 calcium, ACh EC80 antagonist mode; stronger effect = lower value | 3.4% of 64,000 active;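 active = calcium fluorescence response, raw or row-and-column corrected B-score, differing from the plate sample mean either way at a set confidence level, mostly lower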
# Target sequence (P08482 whole entry, looked up): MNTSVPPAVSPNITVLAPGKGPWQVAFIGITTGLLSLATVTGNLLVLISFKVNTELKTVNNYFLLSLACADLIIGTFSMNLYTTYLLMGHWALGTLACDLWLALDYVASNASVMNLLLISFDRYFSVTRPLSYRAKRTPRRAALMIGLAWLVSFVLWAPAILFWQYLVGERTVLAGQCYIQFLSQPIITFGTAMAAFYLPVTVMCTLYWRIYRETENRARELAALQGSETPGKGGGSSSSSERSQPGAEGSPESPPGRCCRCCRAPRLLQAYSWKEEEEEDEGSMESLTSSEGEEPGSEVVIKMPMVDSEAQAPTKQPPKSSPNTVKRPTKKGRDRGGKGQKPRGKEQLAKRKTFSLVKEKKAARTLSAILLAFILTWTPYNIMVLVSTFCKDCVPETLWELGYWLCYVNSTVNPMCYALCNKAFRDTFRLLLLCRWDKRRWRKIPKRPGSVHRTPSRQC
# M1 agonist – activates the M1 muscarinic receptor | B-score at 10 µM | 3% of 64,000 active | CHO-M1 cells, Fluo-4 calcium fluorescence, agonist mode; stronger effect = higher value;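 active = fluorescence rise, raw or as B-score row- and column-corrected plate score, outside the 99.7% band of its plate's samples, either direction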
# S1P3 ag – agonists of human S1P3 receptor; S1P3 NFAT-BLA reporter cells, agonism, FRET ratio; relative to 1 µM S1P, basal subtracted; AID 373; 0.1% of 60,000 active; activation, % at 4.5 µM;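 active = activation above the screen-wide mean plus 3 SD, cut at about 4.5% in these data, passing the limit was not always enough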
#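 Assay system: stable CHO line with human S1P3, Gα16, NFAT-BLA reporter; Detection: FRET β-lactamase substrate fluorescence, excitation 405 nm, 460/535 nm emission ratio, background-subtracted; Read-out: percent activation versus median 1 µM S1P response, basal-subtracted, per plate; Incubation: cells plated overnight, compound 4 h 37 °C, substrate 2 h RT.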
# S1P1 ag-PAM – activates or potentiates agonism at human S1P1 receptor. P21453. S1P1 CRE-bla cells, forskolin, beta-lactamase FRET, potentiator mode; S1P1 agonist co-added at EC20, 2 nM; 100% = saturating reference agonist, 0% = basal. activation, % at 9.5 µM. 0.57% of 56,000 active. AID 449;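 active = activation above a cutoff set at the mean activation of all tested compounds plus 3 SD, cut at about 54% in these data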;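 also: forskolin at 4 µM as EC80 and the EC20 agonist is SEW2871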
# D1 allo mod – allosterically modulates the human D1 dopamine receptor | AID 641 | HEK293 D1, CRE-luciferase, dopamine EC30 potentiation; actives deviate in either direction | 5.9% of 58,000 active | B-score at 10 µM | P21728;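 active = luminescence count or its row- and column-corrected plate score outside the 99.7% band of the plate's sample wells, on either side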
# M1 agonist conf – confirmation of rat M1 muscarinic receptor agonists; fluorescence change (max-min) at 10 µM; shares compounds with M1 agonist; 19% of 1,700 active; AID 1488; CHO-M1 cells, Fluo-4 calcium fluorescence, agonist mode; actives lie on both sides;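 active = fluorescence change differs from the solvent-only DMSO control mean at a set confidence level in both duplicate runs; inconclusive = differs from solvent-only control mean in just one of two runs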;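 also: an EC20 dose of acetylcholine follows compound addition during the same imaging run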
# M4 ag counter – rat M4 muscarinic agonism, M1 counter-screen; CHO M4/Gqi5 cells, Fluo-4 calcium fluorescence, agonist mode; actives lie on both sides; 9% of 1,700 active; AID 1741; fluorescence change (max-min) at 10 µM; shares compounds with M1 agonist;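 active = fluorescence change differing from the plate's solvent-only control wells at 99.7% confidence in both duplicates, whether higher or lower; inconclusive = differs from solvent controls in only one of two duplicates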
# Numbers stand for hits; . = inactive; ? = inconclusive; / = no result given.
SMILES,M1 antagonist,M1 agonist,S1P3 ag,S1P1 ag-PAM,D1 allo mod,M1 agonist conf,M4 ag counter
Cc1nc2ccc(S(=O)(=O)Nc3ccccc3C)cc2s1,.,.,.,/,.,/,/
O=C(CSC1=NCCS1)Nc1ccnc2ccccc12,.,4.23,.,108.6,.,.,?
CC(=O)OC1=C(C#N)Cn2ccc3cccc1c32,.,9,.,.,.,.,.
Cc1nc(Cc2nnc(SCc3nc(N)nc(Nc4ccccc4C)n3)o2)cs1,.,.,/,/,.,/,/
COc1ccc(NC(=O)Nc2ccc3c(c2)N(C)C(=O)CS3)cc1OC,.,3.1,.,.,.,?,.
CCOc1ccccc1C(=O)N1CCN=C1SCc1cccnc1,.,.,.,.,.,/,/
Cc1ccc(Cn2c(Sc3nccc(C)n3)nc3c2c(=O)[nH]c(=O)n3C)cc1,.,.,/,/,/,/,/
Cc1ccc(C)c(N2CCN(C(=O)COc3cc(=O)n(C)c4ccccc34)CC2)c1,.,5.48,.,.,.,.,.
CCOC(=O)Cn1c(=O)c2c(nc(Br)n2Cc2ccc(Cl)cc2)n(C)c1=O,.,.,.,.,.,/,/
CCOC(=O)c1c(N)sc(C(=O)N(C)C)c1C,.,.,.,.,.,/,/
Cc1ccc(S(=O)(=O)NCC2CCC(C(=O)NCCCN3CCOCC3)CC2)cc1 (centres undefined),.,.,.,.,.,/,/
CCOC(=O)C1CCCN(C(=O)CCC(=O)Nc2ccc3nc(N4CCOCC4)cc(C)c3c2)C1 (centres undefined),.,5.42,.,.,.,?,.
O=C(CSc1nnc(-c2cc3ccccc3cc2O)n1Cc1ccco1)c1ccc(F)cc1,.,.,.,.,.,/,/
O=S(=O)(NCc1ccccc1)c1ccc2c(c1)OCCO2,.,7.4,.,.,.,.,.
CSCC[C@H](NC(=O)OC(C)(C)C)c1nnc(SCC=C(C)C)o1,.,.,.,.,.,/,/
CC1=C(C#N)C(=O)N(C)C(C)(C)C1,.,19.3,.,.,.,.,.
O=C(CSc1nc2[nH]ncc2c(=O)n1-c1ccccc1)c1ccc2c(c1)OCCO2,.,7.2,.,/,.,?,.
COc1ccc(-c2nc(N)nc(C)c2Oc2ccccc2Br)c(O)c1,.,.,.,.,.,/,/
COCCOC(=O)C(C#N)c1nc2ccccc2nc1N1CCCC1 (centres undefined),.,.,.,.,.,/,/
O=C1c2ccccc2C(=O)N1c1ccc(S(=O)(=O)N2CCN(c3ccccc3)CC2)cc1,.,.,.,.,.,/,/
O=C(O)COc1ccc2c(c1)OCCO2,.,.,.,.,.,/,/
CN1CCN(c2ncnc3c2cnn3-c2ccc(Cl)cc2)CC1,.,2.9,.,.,-6.2,?,.
CCN1C(=S)SC(=O)C1=C1C=C(C)OC(C)=C1,.,.,/,/,.,/,/
COc1ccc(C)cc1S(=O)(=O)N(CC(=O)N1CCCC1)c1ccccc1,.,.,.,/,.,/,/
N#Cc1cnc2sc3ccccc3n2c1=N,.,-2.44,/,/,.,.,.
SMILES,M1 antagonist,M1 agonist,S1P3 ag,S1P1 ag-PAM,D1 allo mod,M1 agonist conf,M4 ag counter
COCCN1C(=O)C(CC(=O)Nc2ccc(C(C)=O)cc2)SC1=Nc1ccccc1 (centres undefined),.,3.86,.,.,.,?,.
Cc1ccc(S(=O)(=O)Nc2ccc(-c3nnc(SCC#N)n3C)cc2)cc1,.,.,.,.,.,/,/
Cc1cccc(-n2ncc3c(N4CCC5(CC4)OCCO5)ncnc32)c1,.,.,.,.,.,/,/
Cc1cc(N2CCN(c3nc4ccccc4s3)CC2)n2ncnc2n1,.,3.6,.,58,.,.,?
COc1ccc(C(=O)NCCn2ccc3ccccc32)c(OC)c1,.,.,.,.,.,/,/
COc1ccc(-c2noc(CCC(=O)NCCCN3CCC(C)CC3)n2)cc1,.,.,/,/,.,/,/
CCOc1ccc(-c2nnn(CC(=O)Nc3cc(OC)ccc3OC)n2)cc1OCC,.,.,.,.,.,/,/
CCOC(=O)Cc1nnc2c(Nc3ccc(Cl)cc3)nc3nonc3n12,.,.,.,.,.,/,/
COC(=O)c1c(=O)n(O)c2ccc(OC)cc2[n+]1[O-],.,19,.,.,.,117,96
CCOC(=O)N1CCC(N2Cc3cccc(C(=O)Nc4ccc(OC)c(OC)c4)c3C2=O)CC1,-3.96,9.02,.,.,-2.16,.,.
Cc1cc(C)cc(N(CC(=O)NCc2ccco2)S(=O)(=O)c2c(C)noc2C)c1,.,.,.,.,.,/,/
Cc1sc2ncnc(Oc3ccc(-n4ccnc4)cc3)c2c1C,.,.,.,.,/,/,/
CCCCNC(=O)c1cn(C)c2ccc(S(=O)(=O)N3CCOCC3)cc2c1=O,.,.,.,.,.,/,/
COc1ccccc1NC(=O)N1CCN(c2ncccn2)CC1,.,.,.,.,.,/,/
CCCCCOC(=O)c1ccccc1C(=O)O,.,3.02,.,.,.,.,?
CCNc1nc2c(c(=O)[nH]c(=O)n2C)n1CC(C)C,.,.,.,.,.,/,/
Cc1cc(C)n2nc(NCc3cccc(Br)c3)nc2n1,.,.,.,.,/,/,/
CCCCCCc1cc2cc(-c3nnc(-c4ccccc4O)o3)c(=O)oc2cc1O,3.3,317,.,.,/,781,843
CCc1nc(NCc2ccccn2)c2oc3ccccc3c2n1,.,4.2,/,/,/,-24,?
Cc1ccc(S(=O)(=O)N2CCN(C(=O)c3cc(=O)[nH]c4ccccc34)CC2)c(C)c1,.,4.71,.,.,.,.,.
O=C(CN1CCOCC1)Nc1scc(-c2ccccc2)c1C(=O)N1CCOCC1,.,3.4,.,.,.,?,.
Cc1cc2cc(CCNC(=O)c3ccc(Br)o3)c(=O)[nH]c2cc1C,.,3.7,.,.,.,.,.
O=C1CC(=O)N(Cc2ccco2)C(=O)N1,.,3,.,/,.,?,.
CCOc1ccc(-c2ncncc2-c2ccc(OC)cc2)c(O)c1,.,.,.,.,.,/,/
COc1ccc(-c2nnc(SCC(=O)c3[nH]c(C)c(C(C)=O)c3C)o2)cc1,.,.,.,.,.,/,/
Cc1cccc(OCCCCCn2ccnc2)c1,.,4.5,.,.,.,.,.
CCOc1ccc2nc(N3CCC(C(=O)N4CCN(C(=O)c5ccco5)CC4)CC3)sc2c1,.,2.8,.,.,.,?,.
COCCn1c(-c2ccccc2)nc2oc3ccccc3c(=O)c2c1=O,.,2.4,.,.,.,-25,-96
CCOc1cccc(C(=O)Nc2cccc(-c3nc4ncccc4o3)c2C)c1,.,4.19,.,/,.,?,-79.7

# Screening results (PubChem)
